Results collected from several papers.
Each line is one published result; the experiments were not run side by side.
Target: Myosin-IIIa (MYO3A, Homo sapiens, UniProt Q8NEV4)

The remaining binding of Cc1nccc(COC(=O)N2C[C@@H]3[C@@H](CNC(=O)c4ccc5[nH]nnc5c4)[C@@H]3C2)n1 is reported as 99% (binding, competition with immobilised ligand; 1 µM).
O=C(NCC1CCOCC1)c1n[nH]cc1NC(=O)c1c(F)cccc1F gave a remaining binding of 88% (binding, competition with immobilised ligand; 1 µM).
F[C@@H]1CCN(c2nccc(-c3cnn4ncccc34)n2)C1 has a remaining binding of 93% (binding; 1 µM).
O=C(NCCCN1CCOCC1)c1ccc(Nc2ncc(Cl)c(-c3ccc(Cl)s3)n2)cc1 has a remaining binding of 95% (binding, competition with immobilised ligand; 1 µM).
C[C@@H](c1ccc(-n2cnc3c(N)ncnc32)cc1)N1CCc2nn(C)c(Cc3ccccc3)c2C1=O has a remaining binding of 97% (binding, competition with immobilised ligand; 0.1 µM).
With c1cncc(-c2cccc(Nc3nccc(NC4CCCCC4)n3)c2)c1 the remaining binding was 99% (binding, competition with immobilised ligand; 10 µM).
For C[C@@H]1CCN(c2nccc(-c3cnn4ncccc34)n2)C1, the remaining binding was 100% (binding; 1 µM).
c1ccc(N2CCN(Cc3nc4ccccc4[nH]3)CC2)nc1 has a remaining binding of 100% (binding, competition with immobilised ligand; 1 µM).
O=C(c1ccc(Nc2nccc(-c3cc4ccccc4s3)n2)cc1)N1CCC(N2CCCC2)CC1 has a remaining binding of 100% (binding, competition with immobilised ligand; 1 µM).
Nc1ncc2c(n1)-c1c([nH]c3ccc(C#CC4CC4)cc13)CCCC2 gave a remaining binding of 91% (binding, competition with immobilised ligand; 1 µM).
The remaining binding of CN(C)c1ncc(F)c(-c2cnn3ncccc23)n1 is reported as 100% (binding; 1 µM).
FC(F)(F)Oc1cccc(-c2cnc3ccc(-c4ccncc4)nn23)c1 has a remaining binding of 82% (cell-free assay, competition with immobilised ligand; 5 µM).
With Cc1cnn2ncc(-c3ccnc(N(C)C)n3)c2c1 the remaining binding was 100% (binding; 1 µM).
CS(=O)(=O)c1cc(C2(NC(=O)c3cncc4c3cnn4-c3ccc(F)cc3)CC2)ccn1 has a remaining binding of 85% (cell-free assay, competition with immobilised ligand; 1 µM).
CC1CCCN1c1nccc(-c2cnn3ncccc23)n1 (stereo not drawn) gave a remaining binding of 100% (binding; 1 µM).
For O=C(O)c1cc(-c2ccc(C3CCNCC3)cc2)c2ccc(-c3ccc(C(F)(F)F)cc3)cc2c1, the remaining binding was 100% (binding, competition with immobilised ligand; 1 µM).
The remaining binding of CNC(=O)[C@@H]1CC[C@@H](n2c(-c3ccc4cnccc4c3)nc3ccc(C(=O)NCc4cccc(C(N)=O)c4)cc32)C1 is reported as 100% (binding, competition with immobilised ligand; 1 µM).
The remaining binding of CN(C(=O)c1ccccc1)c1cc(N(C)c2ccc3c(c2)CCc2ccc(C(=O)NCCN4CCOCC4)cc2C3=O)ccc1F is reported as 91% (cell-free assay, competition with immobilised ligand; 1 µM).
The remaining binding of N[C@@H]1CCN(c2nccc(-c3cnn4ncccc34)n2)C1 is reported as 100% (binding; 1 µM).
O=C(NCCCN1CCOCC1)c1ccc(Nc2nccc(-c3cc4ccccc4s3)n2)cc1 gave a remaining binding of 87% (binding, competition with immobilised ligand; 1 µM).
With CCCCN(CCCC)C(=O)CN1C[C@@H](c2cc(OC)c3c(c2)OCO3)[C@H](C(=O)O)[C@H]1CC(C)(C)CCC the remaining binding was 100% (cell-free assay, competition with immobilised ligand; 1 µM).
